Results on five compounds are retold here after ChEMBL document CHEMBL1125148, “(R)-4-oxo-5-phosphononorvaline: a new competitive glutamate antagonist at the NMDA receptor complex” (J Med Chem, 1990).

A short description of assay [1]: In vitro binding affinity towards N-methyl-D-aspartate glutamate receptor of the glutamate receptor using [3H]CPP as radioligand in rat cerebral cortical membranes. In kind it is cell membranes, Membrane. The method in brief: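 Rat brain membranes incubated with 10 nM [3H]CPP across a range of unlabeled antagonist concentrations. Specific binding was measured by centrifugation assay and expressed as percent inhibition versus concentration.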

The target in the next assay is Glutamate receptor 1 (Rattus norvegicus, UniProt P19490). The assay is described as follows: Binding affinity towards AMPA receptor using [3H]AMPA as radioligand; Inactive.
Sequence of Glutamate receptor 1 (P19490 whole entry): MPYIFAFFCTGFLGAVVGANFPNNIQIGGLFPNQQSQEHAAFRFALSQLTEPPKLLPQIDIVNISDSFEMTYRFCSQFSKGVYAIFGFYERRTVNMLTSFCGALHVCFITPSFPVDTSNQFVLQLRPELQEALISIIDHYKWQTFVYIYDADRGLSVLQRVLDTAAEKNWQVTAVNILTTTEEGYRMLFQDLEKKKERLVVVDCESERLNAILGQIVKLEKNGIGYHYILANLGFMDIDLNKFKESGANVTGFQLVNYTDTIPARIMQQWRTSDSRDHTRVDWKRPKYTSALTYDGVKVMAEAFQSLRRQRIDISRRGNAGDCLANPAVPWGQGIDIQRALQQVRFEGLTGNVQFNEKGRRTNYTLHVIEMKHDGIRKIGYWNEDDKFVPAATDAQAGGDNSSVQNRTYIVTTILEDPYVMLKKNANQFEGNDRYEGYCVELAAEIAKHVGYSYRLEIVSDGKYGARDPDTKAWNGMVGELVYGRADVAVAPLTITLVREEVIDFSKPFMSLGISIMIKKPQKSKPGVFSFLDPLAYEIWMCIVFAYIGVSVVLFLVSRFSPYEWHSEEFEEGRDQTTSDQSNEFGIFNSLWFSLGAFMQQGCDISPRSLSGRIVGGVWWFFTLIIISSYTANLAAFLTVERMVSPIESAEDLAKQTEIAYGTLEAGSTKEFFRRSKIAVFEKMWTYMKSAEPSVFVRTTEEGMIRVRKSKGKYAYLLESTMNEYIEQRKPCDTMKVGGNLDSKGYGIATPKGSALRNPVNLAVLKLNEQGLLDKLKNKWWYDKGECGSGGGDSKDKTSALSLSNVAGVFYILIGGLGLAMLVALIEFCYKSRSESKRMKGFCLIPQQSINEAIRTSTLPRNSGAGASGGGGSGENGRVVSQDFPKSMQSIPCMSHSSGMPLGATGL
A further assay is filed under the species Rattus norvegicus. The assay is described as follows: Percent inhibition of glutamate activity against cGMP was determined. In kind it is functional.
For assay [2], the target named is Glutamate receptor ionotropic, kainate 3 (Rattus norvegicus, UniProt P42264). The assay is described as follows: Binding affinity towards Ionotropic glutamate receptor kainate using [3H]-kainic acid as radioligand; Inactive.
Sequence of Glutamate receptor ionotropic, kainate 3 (P42264 whole entry): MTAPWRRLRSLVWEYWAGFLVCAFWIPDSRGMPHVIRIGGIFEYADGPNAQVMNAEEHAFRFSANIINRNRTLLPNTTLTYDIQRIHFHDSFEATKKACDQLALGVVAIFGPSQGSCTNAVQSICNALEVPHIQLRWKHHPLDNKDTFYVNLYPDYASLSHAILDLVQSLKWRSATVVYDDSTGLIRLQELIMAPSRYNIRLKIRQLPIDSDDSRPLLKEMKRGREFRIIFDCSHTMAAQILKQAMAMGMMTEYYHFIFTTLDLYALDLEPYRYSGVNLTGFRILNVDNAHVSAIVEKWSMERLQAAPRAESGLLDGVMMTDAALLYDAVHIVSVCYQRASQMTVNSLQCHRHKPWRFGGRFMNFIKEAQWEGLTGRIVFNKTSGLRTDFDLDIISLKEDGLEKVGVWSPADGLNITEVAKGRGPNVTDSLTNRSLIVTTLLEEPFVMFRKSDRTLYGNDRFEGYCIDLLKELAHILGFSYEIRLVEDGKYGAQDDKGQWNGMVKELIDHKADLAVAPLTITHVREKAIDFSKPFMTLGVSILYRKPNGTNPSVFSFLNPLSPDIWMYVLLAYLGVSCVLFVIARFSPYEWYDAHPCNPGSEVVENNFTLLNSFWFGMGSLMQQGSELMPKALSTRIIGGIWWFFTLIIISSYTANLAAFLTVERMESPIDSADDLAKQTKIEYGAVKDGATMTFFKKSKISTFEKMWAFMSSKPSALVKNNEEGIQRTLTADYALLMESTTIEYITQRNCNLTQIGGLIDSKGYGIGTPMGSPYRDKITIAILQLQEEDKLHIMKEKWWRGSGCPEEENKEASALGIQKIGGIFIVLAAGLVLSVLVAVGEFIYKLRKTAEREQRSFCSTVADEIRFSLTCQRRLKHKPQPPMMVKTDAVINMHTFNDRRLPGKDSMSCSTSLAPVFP

Regarding `O=C(O)C1CN(CCCP(=O)(O)O)CCN1` (stereo not given), the inhibition constant (Ki) in assay [1] was 0.131 µM; at Glutamate receptor 1 it was above 100 µM; in assay [2], above 100 µM. The IC50 in the assay filed under Rattus norvegicus worked out at 0.8 µM.
`NC(CCCP(=O)(O)O)C(=O)O` (stereo not given): the Ki in assay [1] was 0.176 µM; at Glutamate receptor 1 it was above 100 µM; in assay [2], above 100 µM. This compound also registered an IC50 in the assay filed under Rattus norvegicus of 5.5 µM.
For `N[C@H](CC(=O)CP(=O)(O)O)C(=O)O`, the Ki in assay [1] was 0.109 µM; on Glutamate receptor 1, above 100 µM; in assay [2] it was above 100 µM. Besides, the IC50 in the assay listed under Rattus norvegicus is 5.9 µM.
Turning to `NC(CCCCCP(=O)(O)O)C(=O)O` (stereo not given) [AP-7], the results for the inhibition constant (Ki) (in assay [1]; on Glutamate receptor 1; in assay [2]) were 0.73 µM, above 100 µM and above 100 µM, respectively. 14.1 µM corresponded to half-maximal inhibition in the assay listed under Rattus norvegicus (IC50).
In the case of `O=C(O)[C@@H]1C[C@H](CP(=O)(O)O)CCN1` [SELFOTEL], the Ki in assay [1] is 0.099 µM; at Glutamate receptor 1, above 100 µM; in assay [2], above 100 µM. Besides, the IC50 in the assay listed under Rattus norvegicus was found to be 1.1 µM.

By Ki is commonly meant the equilibrium dissociation constant of an inhibitor or competing ligand from its target. Usually IC50 stands for the concentration needed to halve the response being measured. Read a low IC50 as inhibition by little substance.
